Measured values as given in ChEMBL document CHEMBL1126749, “Synthesis and structure-activity relationships of nonpeptide, potent triazolone-based angiotensin II receptor antagonists” (J Med Chem, 1993).

Columns and labels:
[1] = target: T1, Type-1 angiotensin II receptor B (Rattus norvegicus, UniProt P29089); test: Inhibition of [125I]angiotensin-II binding to the angiotensin II receptor type 1 in rat uterine membranes; format: cell membranes, Membrane
T1 sequence (P29089 whole entry): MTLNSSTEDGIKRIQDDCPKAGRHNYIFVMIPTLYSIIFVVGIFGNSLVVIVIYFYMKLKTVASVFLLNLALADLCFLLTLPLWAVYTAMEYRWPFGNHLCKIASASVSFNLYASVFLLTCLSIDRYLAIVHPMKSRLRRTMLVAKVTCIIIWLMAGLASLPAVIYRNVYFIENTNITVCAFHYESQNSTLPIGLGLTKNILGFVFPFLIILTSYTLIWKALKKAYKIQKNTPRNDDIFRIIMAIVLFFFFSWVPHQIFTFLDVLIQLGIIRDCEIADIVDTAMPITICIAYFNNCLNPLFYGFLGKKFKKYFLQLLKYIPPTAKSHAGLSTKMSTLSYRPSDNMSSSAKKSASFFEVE

[2] = target: Angiotensin II receptor (Oryctolagus cuniculus); test: Antagonism of angiotensin-II mediated contraction of rabbit aortic rings expressed as pA2 (in vitro)
Rattus norvegicus = test: In vivo inhibition of pressor response to AII in rats following intragastric administration; format: functional; details: po, read-out: ID50 (the source's name)
Summary of the method: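 Male Sprague-Dawley rats anesthetized with methohexital 30 mg/kg ip. Femoral artery and vein catheterized, restrained, and allowed 3 h recovery. Arterial pressure recorded continuously, 1 h baseline, then AII infused at 50 ng/kg/min iv. Compound given intragastrically at 1-10 mg/kg. Change in mean arterial pressure compared at time points before and after dosing.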

SMILES	IC50 [1]	pA2 [2]	ED50 (Rattus norvegicus)
CCCCc1nn(CC(=O)C23C[C@H]4C[C@@H](C2)C[C@@H](C3)C4)c(=O)n1Cc1ccc(-c2ccccc2-c2nn[nH]n2)cc1	25 nM	8.1	
CCCCc1nn(CC(OCC)c2ccccc2)c(=O)n1Cc1ccc(-c2ccccc2-c2nn[nH]n2)cc1 (stereo not given)	15 nM		
CCCCc1nn(CC(OC)c2ccccc2)c(=O)n1Cc1ccc(-c2ccccc2-c2nn[nH]n2)cc1 (stereo not given)	12 nM	7.8	
CCCCc1nn(CC(O)c2ccccc2)c(=O)n1Cc1ccc(-c2ccccc2-c2nn[nH]n2)cc1 (stereo not given)	3.6 nM	8.3	
CCCCc1nn(CC(O)c2cc(OC)ccc2OC)c(=O)n1Cc1ccc(-c2ccccc2-c2nn[nH]n2)cc1 (stereo not given)	22 nM	8.1	
CCCCc1nn(C(Cc2ccccc2)C(=O)c2ccccc2)c(=O)n1Cc1ccc(-c2ccccc2-c2nn[nH]n2)cc1 (stereo not given)	5800 nM		
CCCCc1nn(CCC2CCCCC2)c(=O)n1Cc1ccc(-c2ccccc2-c2nn[nH]n2)cc1	18 nM	7.9	
CCCCc1nn(CC(=O)OC(C)(C)C)c(=O)n1Cc1ccc(-c2ccccc2-c2nn[nH]n2)cc1	16 nM	7.1	
CCCCc1nn(CC(OCC(=O)O)c2ccccc2)c(=O)n1Cc1ccc(-c2ccccc2-c2nn[nH]n2)cc1 (stereo not given)	30 nM		
CCCCc1nn(CC(OCCC)c2ccccc2)c(=O)n1Cc1ccc(-c2ccccc2-c2nn[nH]n2)cc1 (stereo not given)	45 nM	8.1	
CCCCc1nn(C(CC(=O)OCC)C(=O)c2ccccc2)c(=O)n1Cc1ccc(-c2ccccc2-c2nn[nH]n2)cc1 (stereo not given)	36 nM	7.8	
CCCCc1nn(CCCc2ccccc2)c(=O)n1Cc1ccc(-c2ccccc2-c2nn[nH]n2)cc1	18 nM	8	
CCCCc1nn(CCc2ccccc2)c(=O)n1Cc1ccc(-c2ccccc2-c2nn[nH]n2)cc1	3.1 nM	9.8	
CCCCc1nn(CC(=O)c2cc(OC)ccc2OC)c(=O)n1Cc1ccc(-c2ccccc2-c2nn[nH]n2)cc1	21 nM	8	
CCCCc1nn(Cc2ccccc2)c(=O)n1Cc1ccc(-c2ccccc2-c2nn[nH]n2)cc1	16 nM	8.1	
CCCCc1nn(CC(OCc2ccccc2)c2ccccc2)c(=O)n1Cc1ccc(-c2ccccc2-c2nn[nH]n2)cc1 (stereo not given)	280 nM	7.7	
CCCCc1nn(C/C=C/c2ccccc2)c(=O)n1Cc1ccc(-c2ccccc2-c2nn[nH]n2)cc1	290 nM		
CCCCc1nn(CC(OCC(=O)OCC)c2ccccc2)c(=O)n1Cc1ccc(-c2ccccc2-c2nn[nH]n2)cc1 (stereo not given)	180 nM	8.3	
CCCCc1nn(CCCCCC(=O)OCC)c(=O)n1Cc1ccc(-c2ccccc2-c2nn[nH]n2)cc1	9.8 nM	7.6	
CCCCc1nn(CCCCCC(=O)O)c(=O)n1Cc1ccc(-c2ccccc2-c2nn[nH]n2)cc1	17 nM	8.7	
CCCCc1nn(CCCC)c(=O)n1Cc1ccc(-c2ccccc2C(=O)O)cc1	101 nM	7	
CCCCc1nn(C(C)(C)C(=O)c2ccccc2)c(=O)n1Cc1ccc(-c2ccccc2-c2nn[nH]n2)cc1	43 nM	7.7	
CCCCc1nnc(O)n1Cc1ccc(-c2ccccc2-c2nn[nH]n2)cc1	42 nM	7.1	
CCCCc1nnc(O)n1Cc1ccc(-c2ccccc2C(=O)O)cc1	1500 nM	5.5	
CCCCc1nn(Cc2ccc3ccccc3c2)c(=O)n1Cc1ccc(-c2ccccc2-c2nn[nH]n2)cc1	280 nM	6.5	
CCCCc1nn(CC(=O)c2ccccc2)c(=O)n1Cc1ccc(-c2ccccc2-c2nn[nH]n2)cc1	7.9 nM		
CCCCc1nn(C(C)C)c(=O)n1Cc1ccc(-c2ccccc2-c2nnn[nH]2)cc1	20 nM		

The next lines start with results.

IC50 [1]	pA2 [2]	SMILES	ED50 (Rattus norvegicus)
12 nM	8	CCCCc1nn(CCCCC(=O)O)c(=O)n1Cc1ccc(-c2ccccc2-c2nn[nH]n2)cc1	
4.4 nM		CCCCc1nn(CCCCC(=O)OC)c(=O)n1Cc1ccc(-c2ccccc2-c2nn[nH]n2)cc1	
9 nM	7.8	CCCCc1nn(CC(=O)OCC)c(=O)n1Cc1ccc(-c2ccccc2-c2nn[nH]n2)cc1	
170 nM	8.5	CCCCCCCCn1nc(CCCC)n(Cc2ccc(-c3ccccc3-c3nn[nH]n3)cc2)c1=O	
91 nM	7.8	CCCCc1nn(CC(=O)O)c(=O)n1Cc1ccc(-c2ccccc2-c2nn[nH]n2)cc1	
8.7 nM	8.9	CCCCCCn1nc(CCCC)n(Cc2ccc(-c3ccccc3-c3nn[nH]n3)cc2)c1=O	
5.6 nM	9	CCCCCn1nc(CCCC)n(Cc2ccc(-c3ccccc3-c3nn[nH]n3)cc2)c1=O	
35 nM	7.9	CCCCc1nn(CCC(C)CC(C)(C)C)c(=O)n1Cc1ccc(-c2ccccc2-c2nn[nH]n2)cc1 (stereo not given)	
15 nM	8.2	CCCCc1nn(CCC)c(=O)n1Cc1ccc(-c2ccccc2-c2nn[nH]n2)cc1	
15 nM		CCCCc1nn(CC2CC2)c(=O)n1Cc1ccc(-c2ccccc2-c2nn[nH]n2)cc1	
5.1 nM		CCCCc1nn(CCCC)c(=O)n1Cc1ccc(-c2ccccc2-c2nnn[nH]2)cc1	2.1 mg/kg
10 nM	8.7	CCCCc1nn(C(C)CC)c(=O)n1Cc1ccc(-c2ccccc2-c2nn[nH]n2)cc1 (stereo not given)	
